Reference: PMC2834294 (Chemistry & biology, 2010)

Experiments:
[1] = system: YFP-expressing HEK293 cells; test: Whole-cell patch-clamp, YFP-expressing HEK293 cells; assay type: cell-based; conditions: current density at −80 mV, mean ±SEM (n≥3)
Outline: (§1)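 Whole-cell patch clamp was done on HEK293 cells 24 h after transient transfection with human TRPML3 or YFP; constitutively active TRPML3(A419P) cells served as positive control. Bath solution (mM): 138 NaCl, 5.4 KCl, 2 MgCl2, 2 CaCl2, 10 HEPES, 10 d-glucose; pH 7.4. Pipette solution (mM): 140 CsCl, 10 HEPES, 3 ATP-Na, 1 BAPTA, 2 MgCl2; pH 7.2. Compounds at 10 µM were perfused. Capacitance-normalized current at −80 mV is reported as mean ± SEM, n≥3.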

TRPML3 [2] = target: T1, TRPML3 (Homo sapiens, UniProt Q8TDD5); test: Whole-cell patch-clamp, HEK293 cells transiently transfected with TRPML3; assay type: cell-based; conditions: for nA/pF (-80 mV) (TRPML3): current density at −80 mV, 10 µM in standard bath solution, mean ±SEM (n≥3); for average current density relative to constitutively active TRPML3 A419P: whole-cell, −80 mV
T1 sequence (Q8TDD5 1-553): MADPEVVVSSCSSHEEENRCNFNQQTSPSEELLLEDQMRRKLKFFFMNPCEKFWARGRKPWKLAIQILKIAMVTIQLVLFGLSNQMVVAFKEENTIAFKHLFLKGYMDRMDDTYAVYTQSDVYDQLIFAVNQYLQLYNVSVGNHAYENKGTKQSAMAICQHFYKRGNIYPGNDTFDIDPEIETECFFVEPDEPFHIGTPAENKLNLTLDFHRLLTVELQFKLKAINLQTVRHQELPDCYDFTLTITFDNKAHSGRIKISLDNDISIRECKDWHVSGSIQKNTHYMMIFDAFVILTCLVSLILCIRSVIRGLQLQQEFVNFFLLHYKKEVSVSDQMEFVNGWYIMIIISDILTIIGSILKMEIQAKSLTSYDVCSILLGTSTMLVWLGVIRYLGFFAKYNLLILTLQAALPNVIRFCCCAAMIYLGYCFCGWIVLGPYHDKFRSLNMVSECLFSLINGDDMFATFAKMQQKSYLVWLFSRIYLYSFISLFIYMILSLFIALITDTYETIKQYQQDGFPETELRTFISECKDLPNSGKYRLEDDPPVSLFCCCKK
Outline: as §1

TRPML3 [3] = target: T1, TRPML3; test: Fura-2 calcium imaging, HEK293 cells transiently expressing TRPML3; assay type: cell-based; conditions: for ⊗F340/F380 (TRPML3): 10 µM compound, mean ±SEM (n≥3); for kinetics of intracellular calcium increase: TRPML3-transfected HEK293 cells
Outline: (§2)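 HEK293 cells were transiently transfected (Genejammer) with the human channel construct or YFP control and measured 24 h later. Cells on glass coverslips were loaded with 4 µM fura-2-AM in bath solution (mM: 138 NaCl, 6 KCl, 2 MgCl2, 2 CaCl2, 10 HEPES, 5.5 D-glucose; pH 7.4). Compounds were applied at 10 µM and the F340/F380 ratio recorded. Values are mean ± SEM, n≥3.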

TRPML3 [4] = target: T1, TRPML3; assay type: cell-based; conditions: HEK293, read-out: Max % Activation (TRPML3)
Outline: (§3)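 HEK293 lines stably expressed YFP-fused human TRPML3 or zebrafish TRPN1 (G418 0.8 mg/ml, twice subcloned) and were plated at 1,500 cells/well for 23 h at 37 °C. After Fluo-8 loading (1 h 37 °C, 30 min RT), a 5 s basal read and 120 s post-addition read were taken. Max/basal ratios were normalized to DMSO and carbachol (87 µM).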

danio rerio TRPN1 = danio rerio TRPN1 (Danio rerio, UniProt Q7T1G6); assay type: cell-based; conditions: for Emax: HEK293, read-out: Max % Activation (Control); for activity against TRPN1: compounds tested from powders
danio rerio TRPN1, sequence (Q7T1G6 1-1614): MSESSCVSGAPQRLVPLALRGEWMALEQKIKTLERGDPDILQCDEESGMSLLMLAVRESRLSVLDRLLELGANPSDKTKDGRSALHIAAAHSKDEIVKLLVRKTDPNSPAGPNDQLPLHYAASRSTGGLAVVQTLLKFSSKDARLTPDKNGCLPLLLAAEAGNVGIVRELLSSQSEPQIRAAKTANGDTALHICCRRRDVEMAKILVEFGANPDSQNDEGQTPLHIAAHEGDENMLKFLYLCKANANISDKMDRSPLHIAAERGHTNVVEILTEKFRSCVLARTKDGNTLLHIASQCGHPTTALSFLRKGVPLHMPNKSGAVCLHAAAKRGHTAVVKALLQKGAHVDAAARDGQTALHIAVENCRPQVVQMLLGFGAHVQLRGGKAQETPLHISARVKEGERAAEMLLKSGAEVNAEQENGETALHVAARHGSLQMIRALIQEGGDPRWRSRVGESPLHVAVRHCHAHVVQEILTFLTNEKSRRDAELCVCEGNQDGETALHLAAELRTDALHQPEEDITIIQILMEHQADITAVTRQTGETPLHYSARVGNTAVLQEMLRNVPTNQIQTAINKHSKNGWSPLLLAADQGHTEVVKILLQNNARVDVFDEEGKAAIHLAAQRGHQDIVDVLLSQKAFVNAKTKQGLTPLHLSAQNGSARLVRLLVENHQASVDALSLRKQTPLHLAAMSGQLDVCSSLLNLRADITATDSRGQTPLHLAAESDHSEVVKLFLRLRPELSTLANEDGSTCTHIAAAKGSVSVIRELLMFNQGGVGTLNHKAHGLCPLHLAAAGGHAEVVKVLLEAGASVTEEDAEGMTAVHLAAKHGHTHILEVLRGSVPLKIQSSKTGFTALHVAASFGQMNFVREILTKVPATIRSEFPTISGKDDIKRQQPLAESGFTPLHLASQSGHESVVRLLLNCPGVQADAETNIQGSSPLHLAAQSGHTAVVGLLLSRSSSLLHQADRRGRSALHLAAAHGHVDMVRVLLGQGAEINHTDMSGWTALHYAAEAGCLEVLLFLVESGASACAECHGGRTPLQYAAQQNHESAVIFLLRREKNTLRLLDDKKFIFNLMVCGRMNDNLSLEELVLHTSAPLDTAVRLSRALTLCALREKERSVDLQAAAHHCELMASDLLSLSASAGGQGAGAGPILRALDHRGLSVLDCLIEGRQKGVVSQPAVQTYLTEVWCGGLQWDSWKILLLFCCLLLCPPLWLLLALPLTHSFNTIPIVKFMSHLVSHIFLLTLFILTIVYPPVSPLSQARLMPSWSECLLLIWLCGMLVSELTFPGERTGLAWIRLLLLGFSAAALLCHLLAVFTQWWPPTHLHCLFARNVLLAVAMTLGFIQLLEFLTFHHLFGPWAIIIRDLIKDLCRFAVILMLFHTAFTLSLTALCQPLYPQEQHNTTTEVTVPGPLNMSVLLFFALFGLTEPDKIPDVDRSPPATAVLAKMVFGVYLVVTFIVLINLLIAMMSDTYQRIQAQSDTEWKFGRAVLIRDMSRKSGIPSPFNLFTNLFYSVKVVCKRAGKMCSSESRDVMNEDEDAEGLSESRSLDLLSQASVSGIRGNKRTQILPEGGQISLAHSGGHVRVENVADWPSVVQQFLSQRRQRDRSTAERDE
Outline: as §3

[5] = system: YFP-expressing HEK293 cells; test: Fura-2 calcium imaging, YFP-expressing HEK293 cells; assay type: cell-based; conditions: mean ±SEM (n≥3)
Outline: as §2

[6] = target: T2, TRPML3 coexpressed with dynamin (Homo sapiens, UniProt Q8TDD5); test: Calcium imaging, HEK293 cells coexpressing wild type dynamin with TRPML3; assay type: cell-based; conditions: compared to control experiments
T2 sequence (Q8TDD5 1-553): T1 sequence (Q8TDD5 1-553)
Outline: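 HEK293 cells were transiently cotransfected (Genejammer) with wild-type dynamin and TRPML3 and imaged 24 h later. Cells on glass coverslips were loaded with 4 µM fura-2-AM in bath solution (mM: 138 NaCl, 6 KCl, 2 MgCl2, 2 CaCl2, 10 HEPES, 5.5 D-glucose; pH 7.4). Responses to activators were compared with control transfections.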

TRPML3 [7] = assay type: cell-based; conditions: 10 µM compound; ELS 2 mM Na+, 150 mM K+
Outline: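 Whole-cell recordings used HEK293 cells expressing TRPML3 with 100% series-resistance compensation. Pipette solution (mM): 140 CsCl, 10 HEPES, 3 ATP-Na, 1 BAPTA, 2 MgCl2; pH 7.2. Compound at 10 µM was perfused in endolymph-like solution (mM: 2 NaCl, 150 KCl, 0.25 CaCl2, 10 HEPES, 10 glucose; pH 7.4) or in standard bath. Inward current at −80 mV was normalized to capacitance.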

cochlear hair cells = test: Recording from acutely isolated cochlear hair cells; assay type: cell-based, rat; conditions: up-to 100 µM; in SBS, SN-2 also in ELS
[8] = target: T3, TRPML3 coexpressed with TRPML1 (Homo sapiens, UniProt Q8TDD5); test: Calcium imaging, HEK293 cells coexpressing TRPML3 with TRPML1; assay type: cell-based; conditions: 10 µM
T3 sequence (Q8TDD5 1-553): T1 sequence (Q8TDD5 1-553)
Outline: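 Human TRPML3 and TRPML1 were transiently coexpressed in HEK293 cells (Genejammer) and imaged 24 h post-transfection. Cells on glass coverslips were loaded with 4 μM fura-2-AM in bath solution (mM: 138 NaCl, 6 KCl, 2 MgCl₂, 2 CaCl₂, 10 HEPES, 5.5 D-glucose, pH 7.4) and read on a monochromator imaging system. Test compound was 10 μM. Mean ± SEM, n≥3 independent experiments, 20–30 cells each.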

TRPML2 = target: T4, TRPML2 (Homo sapiens, UniProt Q8IZK6); test: Fura-2 calcium imaging, HEK293 cells expressing TRPML2; assay type: cell-based; conditions: 10 µM
T4 sequence (Q8IZK6 1-566): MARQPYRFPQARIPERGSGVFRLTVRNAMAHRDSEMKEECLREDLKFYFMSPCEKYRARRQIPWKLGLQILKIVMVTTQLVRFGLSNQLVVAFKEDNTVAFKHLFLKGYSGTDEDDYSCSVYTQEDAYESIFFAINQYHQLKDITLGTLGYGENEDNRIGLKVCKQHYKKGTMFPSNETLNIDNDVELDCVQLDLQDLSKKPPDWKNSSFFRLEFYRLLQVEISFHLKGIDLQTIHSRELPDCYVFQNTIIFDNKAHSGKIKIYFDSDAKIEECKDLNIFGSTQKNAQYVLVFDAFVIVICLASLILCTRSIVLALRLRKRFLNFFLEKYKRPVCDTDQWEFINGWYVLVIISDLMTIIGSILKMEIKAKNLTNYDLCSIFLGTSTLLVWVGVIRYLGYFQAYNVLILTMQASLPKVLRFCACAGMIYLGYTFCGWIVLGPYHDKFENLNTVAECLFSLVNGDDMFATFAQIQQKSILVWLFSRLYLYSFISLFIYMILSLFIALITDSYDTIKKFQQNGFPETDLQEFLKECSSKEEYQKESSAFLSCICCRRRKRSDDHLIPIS
Outline: as §2

| nA/pF (-80 mV) (TRPML3) (TRPML3 [2]) [nA/pF] | average current density relative to constitutively active TRPML3 A419P (TRPML3 [2]) | ⊗F340/F380 (TRPML3) (TRPML3 [3]) | Emax (TRPML3 [4]) [%] | EC50 (danio rerio TRPN1) [µM] | Emax (danio rerio TRPN1) [%] | activity against TRPN1 (danio rerio TRPN1) | response when wild type dynamin coexpressed with TRPML3 in HEK293 cells [6] | response in HEK293 cells expressing TRPML2 (TRPML2) | Compound | nA/pF (-80 mV) (Control) [1] [nA/pF] | kinetics of intracellular calcium increase (TRPML3 [3]) | ⊗F340/F380 (Control) [5] | increase in current densities, compound + ELS vs ELS alone or compound in SBS (TRPML3 [7]) [fold] | TRPML3 channel activity in cochlear hair cells (cochlear hair cells) | calcium imaging response when TRPML1 was coexpressed with TRPML3 [8] |
| --- | --- | --- | --- | --- | --- | --- | --- | --- | --- | --- | --- | --- | --- | --- | --- |
| −0.41 ±0.10 | Stronger responses | 0.78 ±0.03 | 175 ± 18 | > 29.9 | 47 ± 3 | significant activity against TRPN1 |  |  | CC1=CC(C)(C)N(C(=O)CN2C(=O)c3ccccc3C2=O)c2ccccc21 [SF-51, 2-[2-oxo-2-(2,2,4-trimethylquinolin-1-yl)ethyl]isoindole-1,3-dione] | −0.016 ±0.008 | slowest kinetics |  |  |  |  |
| −0.02 ±0.01 |  | 0.51 ±0.05 | 86 ± 7 | > 29.9 | 2 |  | reduction in response |  | Cc1ccc(S(=O)(=O)Nc2ccccc2-c2ccccc2)cc1 [SF-24, 4-methyl-N-(2-phenylphenyl)benzenesulfonamide] |  |  | 0.016 ±0.023 | ≤ 10 |  |  |
| −0.55 ±0.08 | Stronger responses | 1.38 ±0.10 | 200 ± 7 | 14.2 ± 2.03 | 61 ± 2 | significant activity against TRPN1 |  | elicited responses | O=S(=O)(NC1CCCCC1N1CCOCC1)c1ccc(Cl)cc1 (centres unmarked) [SF-21, 4-chloro-N-(2-morpholin-4-ylcyclohexyl)benzenesulfonamide] |  | much more rapid increase than the other compounds | 0.033 ±0.008 |  | Neither compound at concentrations of up-to 100 µM, with or without endolymph-like extracellular solution, elicited TRPML3 channel activity | strong reduction of the calcium imaging responses |
| −0.08 ±0.02 |  | 0.75 ±0.06 | 85 ± 8 | > 29.9 | 2 ± 1 |  |  |  | CCCC(=O)Oc1c(S(=O)(=O)c2ccc(C)cc2)c(C)nn1C(C)(C)C [SF-71, [2-tert-butyl-5-methyl-4-(4-methylphenyl)sulfonylpyrazol-3-yl] butanoate] | −0.012 ±0.006 |  |  |  |  |  |
